Mdm2-MdmX inh – human Mdm2/MdmX binding inhibition; O15151+Q00987; SaOS-2 split-luciferase Mdm2/MdmX complementation, luminescence; inhibition, % at 8 µM; hit rate 3% among 330,000; AID 485346;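 active = inhibition of at least 50% at 8 µM in the primary screen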
Target sequence (O15151 whole entry, looked up): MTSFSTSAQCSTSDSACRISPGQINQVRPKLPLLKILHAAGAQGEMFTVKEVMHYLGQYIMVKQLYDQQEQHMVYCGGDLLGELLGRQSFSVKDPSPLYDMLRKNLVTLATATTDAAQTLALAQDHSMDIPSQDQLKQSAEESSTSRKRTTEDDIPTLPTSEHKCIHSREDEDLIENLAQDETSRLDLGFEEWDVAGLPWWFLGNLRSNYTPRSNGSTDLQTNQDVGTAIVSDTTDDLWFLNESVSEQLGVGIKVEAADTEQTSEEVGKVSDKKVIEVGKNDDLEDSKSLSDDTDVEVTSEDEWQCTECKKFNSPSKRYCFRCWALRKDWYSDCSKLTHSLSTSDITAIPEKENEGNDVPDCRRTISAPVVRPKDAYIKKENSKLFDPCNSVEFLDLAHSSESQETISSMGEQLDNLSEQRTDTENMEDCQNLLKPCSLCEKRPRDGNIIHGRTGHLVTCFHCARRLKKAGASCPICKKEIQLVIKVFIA
Target sequence (Q00987 whole entry, looked up): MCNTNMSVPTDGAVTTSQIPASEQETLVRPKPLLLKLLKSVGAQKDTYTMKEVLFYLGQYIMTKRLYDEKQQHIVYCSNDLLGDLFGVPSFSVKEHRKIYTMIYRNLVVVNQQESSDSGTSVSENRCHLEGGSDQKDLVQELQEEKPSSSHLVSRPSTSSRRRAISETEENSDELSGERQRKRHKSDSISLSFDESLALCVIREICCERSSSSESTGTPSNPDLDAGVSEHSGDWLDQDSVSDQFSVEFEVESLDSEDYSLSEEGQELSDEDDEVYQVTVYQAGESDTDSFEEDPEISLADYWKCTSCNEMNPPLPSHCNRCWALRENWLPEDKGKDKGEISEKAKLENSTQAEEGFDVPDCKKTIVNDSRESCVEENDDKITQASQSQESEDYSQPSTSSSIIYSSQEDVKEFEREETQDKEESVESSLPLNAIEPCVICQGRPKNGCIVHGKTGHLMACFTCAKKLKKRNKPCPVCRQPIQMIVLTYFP
SKKanGAS inh – inhibitors of SKKanGAS S. pyogenes growth in kanamycin (SK-promoter or general growth effect); BacTiter-Glo, 6 h; inhibition, % at 7.5 µM; hit rate 1.3% among 300,000; AID 1662;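 active = mean replicate score, as percent of positive control median, at least 50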;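 note: strain carries kanamycin resistance gene driven by streptokinase promoter and grows in 40 µg/ml kanamycin; loss of luminescence reflects streptokinase promoter inhibition or plain growth inhibition; 0% = median of DMSO wells and 100% = positive control at its reference dose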
Lmaj promast – reduces viability of Leishmania major promastigotes; resazurin fluorescence viability; inhibition, % at 10 µM; hit rate 9% among 200,000; AID 1063; in the data active = inhibition above about 50%;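 note: promastigotes grown with compound for 44 hours at 28 °C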
T cruzi repl – blocks replication of Trypanosoma cruzi. T. cruzi beta-gal in NIH3T3, luminescence, 90 h. inhibition, % (concentration not given with the values). hit rate 1.4% among 300,000. AID 1885;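 active = mean inhibition across valid replicates above about 55%, limit read from the data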;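 note: signal also drops with host cell toxicity which is not excluded here; 0% = plate median of DMSO wells and 100% = zero luminescence signal; higher percent means less beta-gal luminescence so fewer parasites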
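Assay system: NIH/3T3 fibroblasts plus reporter T. cruzi. Amount: NIH/3T3 cells, 5,000 per well. Buffer or medium: DMEM, 2% fetal bovine serum. Doses: compound pinned at 50 nL/well, DMSO. Schedule: ≥90 h infection period, 3 h prior cell attachment. Signal: luminescent β-galactosidase signal after 60 min lysis. Read-out: parasite load inhibition, %.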
Beta cell apopt – beta cell apoptosis inhibition. protection from apoptosis, % (test concentration not listed). AID 435005. INS-1E cytokine-induced death, ATP luminescence, 48 h; percent of positive-control rescue, neutral wells zero. hit rate 0.8% among 300,000;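 active = Every replicate reaches about 75%, or at least half do and their mean reaches it too, limit read from the data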;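 note: 0% = cytokine-treated negative control wells and 100% = positive control rescue; higher means more ATP so stronger rescue from cytokine killing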
CSC inhib – cancer stem cell inhibition. hit rate 1.1% among 300,000. cancer stem cell-like cells viability, luminescence. inhibition, % at 7.5 µM; in the data active = inhibition above about 75%; tested in HMLE shEcad cells
Starred values were filed as active, the others as inactive; u = inconclusive; x = no result given. Most compounds without a hit are left out; they make up all but 9.4% or so of the library.

SMILES | Mdm2-MdmX inh | SKKanGAS inh | Lmaj promast | T cruzi repl | Beta cell apopt | CSC inhib
COCCNC(=O)C1CCC(Cn2c(=S)[nH]c3ccccc3c2=O)CC1 (stereo not given) | 13 | 9 | 0 | -12 | 3 | -13
Cn1c(=O)c(C(=O)NNC(=O)c2cccc(Cl)c2)c(O)c2ccccc21 | 50 | 62* | x | 3 | 66 | 31
COC(=O)[C@H](Cc1ccccc1)[C@@H](C)OS(N)(=O)=O | -9 | -5 | x | 3 | x | 21
O=C(c1cccs1)C1CCCN(Cc2nc(Cc3ccccc3F)no2)C1 (stereo not given) | 17 | 10 | 78* | 15 | 3 | -9
Cc1cc(=O)oc2cc(NC(=O)C3CCCC3)ccc12 | -14 | -1 | 101* | 8 | -2 | -4
NC(=O)CC(NC(=O)Cc1ccc(Br)cc1)c1ccc(NCCc2cccc(F)c2)c([N+](=O)[O-])c1 (stereo not given) | 0 | -1 | x | 5 | -7 | -10
Fc1ccccc1COc1ccc(Br)cc1CNCc1cccnc1 | -9 | 6 | 37 | 54 | -4 | 15
O=C(Nc1ccc(-c2nc3ccccc3o2)cc1)c1ccc(N2CCOCC2)c([N+](=O)[O-])c1 | 34 | 34 | 8 | 57* | 99* | 7
COc1ccc(OC)c(C2=NNC(=NCc3ccc4c(c3)OCO4)SC2)c1 | -23 | -2 | 92* | 32 | 0 | 3
Cc1ccc(OCc2nnc(SCc3ccc(C#N)cc3)n2-c2ccc(C)cc2)cc1 | 34 | 12 | 100* | 38 | -4 | -1
N#CC1=C2SCN(Cc3ccco3)CN2C(=O)CC1c1c(F)cccc1Cl (stereo not given) | -16 | 17 | 75* | 4 | -8 | 4
CCC1Cc2c(nc(N)c3c(N)nc(N4CCCCC4)c(C#N)c23)O1 (stereo not given) | 35 | 19 | 51* | 20 | 2 | 3
O=C(Nc1ccc2c(c1)N(S(=O)(=O)c1cccs1)CCC2)c1c(F)cccc1Cl | 34 | 51* | x | 17 | 15 | x
Cc1ccc2nc(Cl)c3cc(C(=O)NCCCN4CCCC4)sc3c2c1 | 10 | 4 | 101* | 68* | -3 | 33
CN(C)C=Nc1ncc2c3ccccc3n(Cc3ccccc3)c2c1C#N | 20 | -11 | -6 | 10 | 1 | -9
CCOc1cc(CNCc2ccccn2)cc(Cl)c1OCC | 9 | 6 | 2 | -8 | 2 | -7
Cc1ccc(C(=O)Nc2cccc([N+](=O)[O-])c2)cc1S(=O)(=O)Nc1cccc(C(=O)O)c1 | 3 | -4 | -7 | -3 | 4 | 3
CC1CCCCN1C(=O)CN1CCC(c2nc3ccc(Cl)cc3[nH]2)CC1 (stereo not given) | 32 | -7 | 3 | 9 | 3 | -5
CCOc1ccc(CCNC(=O)c2cc3sc(Cl)cc3n2C)cc1OCC | 8 | u | -1 | 38 | -3 | 6
CCOC(=O)COc1ccccc1/C=C\[N+](=O)[O-] | x | 5 | 100* | 9 | 106* | -4
CCOC(=O)/C(=C/c1ccc(OC(=O)c2ccncc2)cc1)C(C)=O | 14 | x | 19 | -12 | -7 | 12
Cc1ccc(-n2cc(-c3ccccc3)c3c(N4CCN(C)CC4)ncnc32)cc1 | 37 | 4 | 27 | 21 | -6 | 44
O=C(Cc1cccs1)NCCS(=O)(=O)N1CCN(c2cccc(Cl)c2)CC1 | 3 | 16 | x | 6 | -2 | -11
Cc1ccc(NC(=O)c2c(C(F)(F)F)nn(C)c2SCc2cccc(C(F)(F)F)c2)cc1C | -4 | 11 | 5 | 59* | 88* | 36
Cc1noc(C)c1S(=O)(=O)N(CC(=O)N1CCCCCC1)c1ccc(C(C)C)cc1 | -12 | 4 | 63* | 16 | 3 | 5
SMILES | Mdm2-MdmX inh | SKKanGAS inh | Lmaj promast | T cruzi repl | Beta cell apopt | CSC inhib
CN(CC(=O)Nc1cccc(F)c1)C(=O)c1cn(-c2ccccc2)nc1-c1ccc(Cl)cc1 | 26 | x | x | x | 18 | 102*
O=C(NCC1CCCO1)c1ccc(CNS(=O)(=O)c2cccc(Cl)c2)cc1 (stereo not given) | -11 | -1 | -2 | -2 | -4 | 0
O=C(N/N=C/c1cc([N+](=O)[O-])ccc1O)C1CC1 | 14 | -2 | x | 5 | -2 | 2
Clc1cccc(CSC2=NCCCN2)c1 | -30 | 0 | 60* | -4 | -4 | 9
CN(/N=C/c1cc(Br)cc(Br)c1O)c1cccc(C(F)(F)F)n1 | 50 | 70* | x | 23 | u | 103*
CCNCc1ccc(OCc2cccs2)c(OCC)c1 | 11 | -4 | 54* | 9 | 5 | x
COc1ccccc1NC(c1cccnc1)c1ccc2cccnc2c1O (stereo not given) | 13 | 5 | 3 | 40 | 14 | 40
COC(=O)NCC(c1cccnc1)N1CCN(c2ccccc2)CC1 (stereo not given) | 4 | -3 | 45 | 27 | -2 | -3
COc1ccccc1C(C)NC(=O)Cc1ccc(S(=O)(=O)N2CCOCC2)s1 (stereo not given) | 0 | -3 | x | 15 | 1 | -5
O=c1cc(CNc2ccc(Br)cc2)nc2sccn12 | -10 | 6 | 71* | 6 | -6 | -6
Cc1nc(SCCOc2ccccc2F)[nH]c(=O)c1Cc1ccccc1 | 5 | 2 | 1 | 7 | -5 | 18
Cc1ccc2nc(NC(=O)CCNS(=O)(=O)c3ccc(Br)s3)sc2c1 | 37 | 13 | 98* | 52 | -1 | 21
COC(=O)c1cc2ccc(OC)cc2c2cc(OC)c(OC)cc12 | 30 | x | x | x | 10 | 62
CCOc1ccc(-n2c(-c3ccc(Br)cc3)c[n+]3c2CCCCC3)cc1 | 16 | -13 | 101* | 83* | 118* | -9
O=C(COc1ccccc1Cl)NCCCN1CCOCC1 | -2 | 1 | 80* | 0 | -14 | -10
c1ccc(-c2ccc(-n3ccnc3)cc2)cc1 | 2 | 0 | 5 | 56* | -5 | -8
Cc1cccnc1CNC(=O)C1CCC(=O)N(CCc2cccc(F)c2)C1 (stereo not given) | -4 | 2 | x | 6 | -2 | 22
COc1ccc(CC(=O)NC(=S)NNC(=O)COc2c(C)cccc2C)cc1 | 28 | 97* | -4 | -29 | 4 | 2
CC(=O)c1ccc(NC(=S)N2CCCC2)cc1 | 24 | 1 | x | -11 | -1 | 8
COc1ccc(C(=O)Nc2nccs2)cc1[N+](=O)[O-] | -3 | -12 | 6 | -5 | -12 | -5
CSCCC(NS(=O)(=O)c1ccc2c(c1)oc(=O)n2C)C(=O)NCc1cccs1 (stereo not given) | -1 | 5 | x | -2 | -2 | -6
CCN(CC)CCCNC(=O)c1cc(Sc2nnc(C)s2)nc2ccccc12 | -26 | 1 | 1 | -7 | 2 | 1
NC(=O)c1sc2nc3c(c(-c4cccnc4)c2c1N)CCC3 | 7 | -1 | 0 | -8 | -9 | -4
